Assay outcomes: PubChem, several laboratories
CYP2C19 act = cytochrome P450 2C19 (human) activation; activation factor at 5 µM; P33261; AID 1025; 96,000 tested, under 10 active; recombinant CYP2C19, luciferin-H EGE luminescence; active compounds read high; 0 = fully inhibited enzyme, 1 = untreated enzyme;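 active = activation factor of at least 2 at 5 µM in the primary screen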;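 also: 0 = wells with 2.5 mM tranylcypromine and 1 = vehicle-only wells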
HIV Rev-RRE inh = disrupts HIV-1 Rev binding to RRE RNA; P05866; Rev peptide-RRE RNA binding, FRET; inhibition, % at 8 µM; 0.79% of 97,000 active; AID 704;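 active = inhibition above the screen-wide mean plus 3 SD, cut at about 35% in these data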;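 also: 0% = median DMSO wells and 100% = median Neomycin B control wells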
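Test system – labelled RRE RNA duplex and labelled Rev peptide · Signal – fluorescein-to-Cy5 FRET, 480 nm excitation · Evaluation – % inhibition of FRET ratio versus controls · Benchmarks – DMSO low control, neomycin B high control · Incubation – 5 min RNA-compound premix plus 15 min binding step, 25 °C · Medium – HEPES pH 7.5 salt buffer with EDTA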
CYP2C9 inh = human CYP2C9 inhibition; inhibition, % at 5 µM; CYP2C9 Supersomes, luciferin-H conversion, luminescence; P11712; AID 777; 20% of 96,000 active;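 active = blocking of liver enzyme CYP2C9 beyond about 50% at 5 µM, limit read from the data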
CYP2C19 inh = inhibitors of human CYP2C19. AID 778. P33261. inhibition, % at 5 µM. CYP2C19 Supersomes, luciferin-H EGE luminescence, 30 min. 21% of 96,000 active;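 active = CYP2C19 inhibition above a set limit at 5 µM in the primary screen, cut at about 50% in these data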;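 also: plate controls were negative control wells for no effect and 2.5 mM tranylcypromine positive control for full effect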
CYP2C9 activ = CYP2C9 (human) activation | P11712 | recombinant CYP2C9, luciferin-H conversion, luminescence; active compounds read high; factor 1 = untreated enzyme, 0 = blocked | activation factor at 5 µM | 1.4% of 96,000 active;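 active = activation factor of 2 or more for CYP2C9 at a 5 µM dose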;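 also: 0 = sulfaphenazole-blocked wells and 1 = vehicle-only wells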
Cav3 T inh = human Cav3.2 channel inhibition, primary screen; 4% of 100,000 active; B-score at 10 µM; Cav3.2-expressing cells, Fluo-4 calcium fluorescence FDSS; active compounds read low; AID 449739;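 active = single-dose well whose peak fluorescence ratio is a statistical outlier from its plate by either plate-standardised score or position-corrected B-score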
Starred values were filed as active, the others as inactive; nt = no result given. Sampled rows, rich in hits. Any-hit rate of the full collection: about 27%.

SMILES	CYP2C19 act	HIV Rev-RRE inh	CYP2C9 inh	CYP2C19 inh	CYP2C9 activ	Cav3 T inh
O=C(O)C1Cc2ccccc2CN1S(=O)(=O)c1ccc2ccccc2c1 (configuration not stated)	1	-0.8	7.5	4.5	0.9	-0.114
CCn1c(SCc2cccc(C(=O)O)c2)nnc1-c1ccccc1	1	1.7	5.9	-0.9	0.9	0.0283
CCOc1ccc(-c2nc(CSCC(=O)NCCN3CCOCC3)c(C)o2)cc1	0.7	nt	24.7	31.5	0.8	1.03
CC1=C(C(=O)NCc2ccccn2)C2(CCC(C)CC2)OC1=O (configuration not stated)	0.2	6.8	11.9	76.7*	0.9	nt
O=C(COC(=O)c1ccncc1)Nc1cc(Cl)c(Cl)cc1Cl	0	6.5	88.2*	97.5*	0.1	nt
N#CC1(Cc2ccc(Cl)cc2)c2ccccc2C=CN1C(=O)c1ccccc1 (configuration not stated)	0	14.5	92.9*	96.5*	0.1	-3.15*
O=C(NCc1ccc(C(F)(F)F)cc1)C1CC(c2cccc(F)c2)=NO1 (configuration not stated)	nt	nt	nt	nt	nt	-2.72*
NCCS(=O)(=O)O	nt	nt	nt	nt	nt	0.185
Cc1nn(C(C)C(=O)Nc2sc3c(c2C#N)CCCC3)c(C)c1[N+](=O)[O-] (configuration not stated)	0.8	8.4	61.2*	21.4	0.4	-3.28*
COc1ccc(CNC(=O)CSc2ncn[nH]2)cc1	0.4	5.6	-14.7	64.9*	1.1	0.647
O=c1c(Cc2ccc(F)cc2)c(O)ccn1Cc1ccc(Cl)cc1Cl	1	-2.7	-6.8	3.9	1.1	0.0137
CCCCC(c1nnnn1C1CCCC1)N1CCN(C(=O)c2ccco2)CC1 (configuration not stated)	0.3	-2.7	69.4*	73.1*	0.3	0.268
O=C(NCc1ccco1)c1ccc2c(c1)N(Cc1ccccc1)C(=O)CS2	0.7	3.7	78.2*	34.8	0.2	-4.51
O=C(Nc1ccccc1C(=O)NCCCn1ccnc1)c1ccccc1	0.2	-2.5	96.2*	84.2*	0	0.201
COc1ccc(OC)c(S(=O)(=O)N2CCC(C(=O)NCc3ccccc3OC)CC2)c1	0.7	-0.5	-144.4	35.0	2.4*	-0.954
CC(C)(C)c1ccc(-c2nnc3sc(-c4ccccn4)nn23)cc1	0.9	14.8	43.3	5.6	0.6	-1.06
O=C(Nc1nc2ccccc2n1Cc1ccc(Cl)cc1)c1ccco1	0.9	nt	11.2	5.4	0.9	-0.317
CNC(=O)C1CC(=O)N/C(=N/N=C(\C)c2cccs2)S1 (configuration not stated)	0.9	5.3	17.8	6.9	0.8	0.0655
CCN(c1ccccc1)S(=O)(=O)c1cc(C(=O)O)ccc1C	1	-5.6	0.8	3.6	1	-0.522
COc1ccc(S(=O)(=O)N(C)CC(=O)NCCC2=CCCCC2)cc1C	0.1	-0.3	-25.7	88.5*	1.3	-0.755
Cc1cc(C)c(O)c(-c2cc(C(=O)Nc3ccc(S(=O)(=O)N4CCOCC4)cc3)[nH]n2)c1	1	-7.2	30.8	-2.9	0.7	-0.448
CCc1ccc2c(c1)CCCN2C(=O)c1ccccc1C(=O)O	0.5	13.6	32.7	49.2	0.7	-0.47
CCOC(=O)C(C)Sc1nnc(Cn2c(=O)sc3ccccc32)n1-c1ccccc1 (configuration not stated)	0.3	3.1	80.3*	69.4*	0.2	nt
Cc1cc(OC(C)C(=O)N/N=C/CC(C)c2ccccc2)ccc1Cl (configuration not stated)	0.3	14.8	24.6	73.9*	0.8	-6.48*
CCCc1[nH]nc2c1C(Cc1ccccc1)C(C#N)=C(N)O2 (configuration not stated)	0.3	-0.4	5.9	67.9*	0.9	-0.287
SMILES	CYP2C19 act	HIV Rev-RRE inh	CYP2C9 inh	CYP2C19 inh	CYP2C9 activ	Cav3 T inh
Cc1cc(SCc2ccccc2)nc(=O)[nH]1	0.9	11.6	4.3	9.1	1	-0.0479
NC(=O)c1ccc(C(F)(F)F)n(Cc2cccc(Cl)c2)c1=O	0.4	6.6	25.1	55.6*	0.7	-2.82
Cn1nnnc1SCC(=O)N1c2ccccc2CCc2ccccc21	0.7	8.4	12.2	28.8	0.9	0.00831
Cc1nc2ccccn2c1C(=O)N/N=C/c1cc(C)n(-c2ccc(Cl)cc2)c1C	nt	-2.6	nt	nt	nt	-1.45
Cn1c(=O)oc2cc(S(=O)(=O)N3CCCC(C(=O)N4CC=C(c5ccccc5)CC4)C3)ccc21 (configuration not stated)	0.3	0.4	-22.3	72.1*	1.2	nt
O=C(Nc1ccn(Cc2c(F)c(F)cc(F)c2F)n1)c1ccc(COc2ccccc2Cl)cc1	0.7	16.9	66.0*	32.1	0.3	-2.29
CCCCOC(=O)c1ccc(NC(=O)c2c(N)n(C)c(=O)[nH]c2=O)cc1	nt	nt	nt	nt	nt	0.085
CCn1c(SCC(=O)c2cc(C)n(CC3CCCO3)c2C)nc2ccccc21 (configuration not stated)	0.2	-4.7	1.6	75.8*	1	-1.88
COc1cccc(NC(=O)c2ccc3snnc3c2)c1	nt	-0.1	nt	nt	nt	-1.02
CC1Cc2nc(SCC(=O)NCCc3ccccc3)n(C)c(=O)c2S1 (configuration not stated)	nt	4.8	nt	nt	nt	0.066
CCOC(=O)c1sc(C)c2c(=O)n(CCCN3CCOCC3)cnc12	1.1	nt	-20.2	-14.0	1.2	0.937
Cc1ccc(C(=O)N2CCN(c3ccccc3)CC2)cc1S(=O)(=O)N1CCCC1	0.2	nt	84.1*	77.5*	0.2	0.289
C[C@@H](NC(=O)C(=O)c1c[nH]c2ccccc12)c1ccccc1	nt	nt	nt	nt	nt	-0.777
O=C1NC2(CCCCC2)C(=O)N1/N=C/c1ccc(O)cc1O	0.9	-0.3	-219.0	12.6	3.2*	0.743
C=CCN1c2ccccc2[C@]23C[C@@H](C(=O)OC)N(C(=O)c4cccs4)C2=NC(C(=O)OC)=C(C(=O)OC)[C@H]13	nt	nt	nt	nt	nt	-2.23
COc1ccc(Cl)cc1N1C(=O)C2CCCN2C1c1ccc(F)cc1 (configuration not stated)	0.5	1.7	-97.6	49.2	2*	1.16
O=S(=O)(Nc1ccc(-c2nc3ccccc3o2)cc1)c1ccccc1	0.2	12.8	96.8*	79.9*	0	-1.86
COc1ccc2[nH]c3c(NCc4ccco4)ncnc3c2c1	0.8	12.6	46.2	19.5	0.5	-0.0208
COc1ccc(-c2nnc(SCC(=O)NCc3cccs3)n2C)cc1	nt	-1.8	nt	nt	nt	0.421
C#CCNC(=O)C1=C[C@@H](C2CC2)C[C@@H](OCc2ccc(CO)cc2)O1	nt	nt	nt	nt	nt	-0.000818
COc1ccc(-c2nnn(CC(=O)N(CC(=O)NC3CCCC3)Cc3cccs3)n2)cc1OC	0.7	5.1	36.2	27.5	0.6	-0.529
COc1ccc(Cl)cc1NC(=O)CC(C)=O	0.9	7.0	-260.7	7.9	3.6*	0.439
CCOc1ccccc1NC(=O)CC1Nc2cc(C)c(C)cc2NC1=O (configuration not stated)	0.8	14.6	42.2	16.7	0.6	-2.77
